Data: ChEMBL document CHEMBL4368912, “Discovery and Development of N-[4-(1-Cyclobutylpiperidin-4-yloxy)phenyl]-2-(morpholin-4-yl)acetamide Dihydrochloride (SUVN-G3031): A Novel, Potent, Selective, and Orally Active Histamine H3 Receptor Inverse Agonist with Robust Wake-Promoting Activity” (J Med Chem, 2019)
The source made the active and inactive calls. The rule behind the calls is not given here.

Key:
[1] = tested on: Rattus norvegicus; assay: Effect on locomotor activity in Wistar rat up to 100 mg/kg, po by open field test; type: ADME, organism-based; conditions: in vivo
[2] = Solubility in water; type: physicochemical
[3] = tested on: Rattus norvegicus; assay: Induction of wake promoting activity in orexin-B-saporin lesioned Wistar rat assessed as increase in wake time at 10 to 30 mg/kg, po dosed 15 mins before start of dark phase; type: functional, organism-based
Summary of the method: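 Rats carried epidural frontal-cortex EEG screws, nuchal EMG leads, and bilateral lateral hypothalamic orexin-B-saporin (490 ng/0.8 µl). After at least 3 weeks' recovery, they were dosed 15 min before lights-off in a crossover design with a 1-week washout. Wake, NREM and REM time was totalled over 3 h. DREM was scored as REM after ≥60 s wake. Dunnett's test was used.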

[4] = Fraction unbound in rat brain at 1 uM by equilibrium dialysis; type: ADME, tissue-based
[5] = Toxicity in dog assessed as effect on body temperature at 10 to 25 mg/kg, po; type: organism-based, Canis lupus familiaris; conditions: in vivo
Summary of the method: (§1)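 Male dogs received oral doses of 10, 18 and 25 mg/kg. Body weight, body temperature, blood pressure, heart rate and ECG were monitored.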

[6] = Mutagenicity in Escherichia coli WP2 in presence of metabolic activation by Ames test; type: toxicity
Summary of the method: (§2)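 Reverse-mutation test in Salmonella typhimurium TA1537, TA1535, TA98 and TA100 and in E. coli WP2 uvrA, run with and without metabolic activation.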

[7] = biological target: T1, Cytochrome P450 2A6 (Homo sapiens, UniProt P11509); assay: Inhibition of CYP2A6 (unknown origin); type: ADME
T1 sequence (P11509 whole entry): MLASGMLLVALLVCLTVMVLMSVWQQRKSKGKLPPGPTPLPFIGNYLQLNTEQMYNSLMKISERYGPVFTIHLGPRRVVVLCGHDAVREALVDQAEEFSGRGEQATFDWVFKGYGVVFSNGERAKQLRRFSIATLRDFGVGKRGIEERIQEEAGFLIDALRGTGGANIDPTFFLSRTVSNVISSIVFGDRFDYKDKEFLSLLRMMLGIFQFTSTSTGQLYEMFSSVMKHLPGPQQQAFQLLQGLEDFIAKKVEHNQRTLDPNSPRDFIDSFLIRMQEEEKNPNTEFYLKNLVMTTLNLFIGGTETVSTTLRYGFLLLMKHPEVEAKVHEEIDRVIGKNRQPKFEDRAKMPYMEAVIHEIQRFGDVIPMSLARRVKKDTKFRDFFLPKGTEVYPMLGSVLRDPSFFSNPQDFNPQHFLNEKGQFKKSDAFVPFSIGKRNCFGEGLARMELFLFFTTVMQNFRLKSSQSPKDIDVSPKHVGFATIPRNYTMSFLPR

[8] = biological target: Cytochrome P450 2C19 (Homo sapiens, UniProt P33261); assay: Inhibition of CYP2C19 (unknown origin); type: ADME
Chain of Cytochrome P450 2C19 (P33261 whole entry): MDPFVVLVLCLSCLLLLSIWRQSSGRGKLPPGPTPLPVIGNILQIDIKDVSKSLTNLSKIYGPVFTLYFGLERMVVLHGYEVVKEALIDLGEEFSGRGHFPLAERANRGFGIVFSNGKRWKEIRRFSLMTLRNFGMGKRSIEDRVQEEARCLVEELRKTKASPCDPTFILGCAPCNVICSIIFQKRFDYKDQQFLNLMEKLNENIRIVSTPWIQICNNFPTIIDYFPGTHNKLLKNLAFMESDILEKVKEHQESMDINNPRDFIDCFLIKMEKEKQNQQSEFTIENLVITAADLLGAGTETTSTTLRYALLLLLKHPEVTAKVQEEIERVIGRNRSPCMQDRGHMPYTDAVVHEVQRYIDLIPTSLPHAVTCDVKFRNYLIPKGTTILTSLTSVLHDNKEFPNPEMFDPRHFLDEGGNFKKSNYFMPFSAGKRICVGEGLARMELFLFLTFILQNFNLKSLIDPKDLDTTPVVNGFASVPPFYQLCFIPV

[9] = Ratio of drug uptake in Wistar rat brain to plasma at 3 mg/kg, po by LC-MS/MS analysis; type: ADME, organism-based; conditions: brain and plasma, read-out: BPR
Summary of the method: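 Fasted male Wistar rats were dosed orally with water for injection as the vehicle. Total brain and plasma concentrations were measured at 1 h after dosing and expressed as a ratio.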

[10] = biological target: Cytochrome P450 2E1 (Homo sapiens, UniProt P05181); assay: Inhibition of CYP2E1 (unknown origin); type: ADME
Chain of Cytochrome P450 2E1 (P05181 whole entry): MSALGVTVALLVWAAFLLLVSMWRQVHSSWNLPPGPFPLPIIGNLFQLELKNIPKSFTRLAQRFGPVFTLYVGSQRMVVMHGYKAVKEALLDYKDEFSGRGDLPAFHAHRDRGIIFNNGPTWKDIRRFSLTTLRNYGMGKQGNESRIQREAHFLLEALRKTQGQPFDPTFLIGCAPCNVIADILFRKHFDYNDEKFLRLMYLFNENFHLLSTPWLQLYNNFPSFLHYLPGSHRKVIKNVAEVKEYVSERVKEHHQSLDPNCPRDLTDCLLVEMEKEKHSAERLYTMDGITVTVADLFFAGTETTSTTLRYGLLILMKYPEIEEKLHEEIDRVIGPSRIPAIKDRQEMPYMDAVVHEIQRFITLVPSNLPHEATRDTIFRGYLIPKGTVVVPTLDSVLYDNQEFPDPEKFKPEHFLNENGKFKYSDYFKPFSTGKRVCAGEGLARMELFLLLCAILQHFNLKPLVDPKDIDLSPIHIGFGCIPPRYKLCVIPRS

[11] = AUCt in Beagle dog at 3 mg/kg, po by LC-MS/MS analysis; type: ADME, organism-based, Canis lupus familiaris; conditions: in vivo
[12] = Tmax in Beagle dog at 3 mg/kg, po or 1 mg/kg, iv by LC-MS/MS analysis; type: ADME, organism-based, Canis lupus familiaris; conditions: in vivo
[13] = Toxicity in dog assessed as effect on heart rate at 10 to 25 mg/kg, po; type: organism-based, Canis lupus familiaris; conditions: in vivo; summary of the method: as §1
[14] = Fraction unbound in rat plasma at 1 uM by equilibrium dialysis; type: ADME, cell-free
Summary of the method: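 Rapid equilibrium dialysis of fresh rat, dog or human plasma at a compound concentration of 1.0 µM. Unbound fraction reported as a percentage.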

[15] = Metabolic stability in human liver microsomes in presence of NADPH after 30 mins by LC-MS/MS analysis; type: ADME, Microsome; conditions: read-out: Stability
[16] = tested on: Rattus norvegicus; assay: In vivo receptor occupancy at histamine 3 receptor in Wistar rat frontal cortex at 1 to 3 mg/kg, po after measured after 4 to 6 hrs by LC-MS/MS analysis relative to control; type: functional
[17] = tested on: Rattus norvegicus; assay: Effect on accumbal dopamine levels in Wistar rat at 100 mg/kg, po by microdialysis; type: ADME, organism-based; conditions: in vivo
[18] = Respiratory toxicity in Wistar rat up to 90 mg/kg, po; type: organism-based; conditions: in vivo
Summary of the method: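 Respiratory safety was evaluated in rats given single oral doses of 10, 30 and 90 mg/kg.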

[19] = Clearance in Wistar rat at 1 mg/kg, iv by LC-MS/MS analysis; type: ADME, organism-based; conditions: in vivo
Summary of the method: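 Fasted male Wistar rats dosed i.v. in water for injection at 2 mL/kg. Clearance and half-life derived from the i.v. plasma profile.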

[20] = biological target: Cytochrome P450 2C9 (Homo sapiens, UniProt P11712); assay: Inhibition of CYP2C9 (unknown origin); type: ADME
Chain of Cytochrome P450 2C9 (P11712 whole entry): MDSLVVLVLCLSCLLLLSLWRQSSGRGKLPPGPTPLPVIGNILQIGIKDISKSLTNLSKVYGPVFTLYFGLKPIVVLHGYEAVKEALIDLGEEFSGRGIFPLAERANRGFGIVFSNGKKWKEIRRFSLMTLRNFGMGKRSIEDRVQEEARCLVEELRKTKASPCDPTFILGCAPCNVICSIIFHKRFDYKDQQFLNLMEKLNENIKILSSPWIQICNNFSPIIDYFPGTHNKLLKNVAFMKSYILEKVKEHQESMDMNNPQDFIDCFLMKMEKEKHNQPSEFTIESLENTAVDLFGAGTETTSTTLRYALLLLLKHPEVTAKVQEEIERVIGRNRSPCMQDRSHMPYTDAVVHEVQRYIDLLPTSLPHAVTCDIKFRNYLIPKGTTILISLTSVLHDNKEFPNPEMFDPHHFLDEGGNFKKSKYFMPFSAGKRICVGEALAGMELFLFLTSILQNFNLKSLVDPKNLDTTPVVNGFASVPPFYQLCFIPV

[21] = Metabolic stability in human hepatocytes after 30 mins by LC-MS/MS analysis; type: ADME, cell-based, Hepatocyte; conditions: read-out: Stability
[22] = Volume of distribution in Beagle dog at 1 mg/kg, iv by LC-MS/MS analysis; type: ADME, organism-based, Canis lupus familiaris; conditions: in vivo
[23] = Mutagenicity in Escherichia coli WP2 in absence of metabolic activation by Ames test; type: toxicity; summary of the method: as §2
[24] = biological target: T2, Cytochrome P450 1A2 (Homo sapiens, UniProt P05177); assay: Inhibition of CYP1A2 (unknown origin); type: ADME
T2 sequence (P05177 whole entry): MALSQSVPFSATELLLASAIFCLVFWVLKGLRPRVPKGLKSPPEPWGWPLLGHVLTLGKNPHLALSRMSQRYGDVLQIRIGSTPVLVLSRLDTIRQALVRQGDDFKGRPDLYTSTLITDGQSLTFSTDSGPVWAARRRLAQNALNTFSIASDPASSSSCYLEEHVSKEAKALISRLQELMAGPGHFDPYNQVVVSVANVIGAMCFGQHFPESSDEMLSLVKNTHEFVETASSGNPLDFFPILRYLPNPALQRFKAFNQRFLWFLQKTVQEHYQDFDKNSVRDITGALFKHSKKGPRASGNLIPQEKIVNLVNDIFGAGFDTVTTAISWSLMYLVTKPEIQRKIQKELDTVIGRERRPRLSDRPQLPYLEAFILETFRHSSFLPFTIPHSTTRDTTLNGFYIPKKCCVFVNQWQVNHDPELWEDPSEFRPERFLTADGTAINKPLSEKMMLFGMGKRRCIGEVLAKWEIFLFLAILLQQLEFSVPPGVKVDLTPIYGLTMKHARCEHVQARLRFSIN

[25] = Oral bioavailability in Beagle dog at 3 mg/kg by LC-MS/MS analysis; type: ADME, organism-based, Canis lupus familiaris; conditions: in vivo
[26] = Clearance in Beagle dog at 1 mg/kg, iv by LC-MS/MS analysis; type: ADME, organism-based, Canis lupus familiaris; conditions: in vivo
[27] = tested on: Rattus norvegicus; assay: In vivo receptor occupancy at histamine 3 receptor in po dosed Wistar rat frontal cortex after 1 to 24 hrs by LC-MS/MS analysis; type: functional
[28] = Toxicity in dog assessed as effect on body weight at 10 to 25 mg/kg, po; type: organism-based, Canis lupus familiaris; conditions: in vivo; summary of the method: as §1
[29] = Metabolic stability in dog hepatocytes after 30 mins by LC-MS/MS analysis; type: ADME, cell-based, Canis lupus familiaris, Hepatocyte; conditions: read-out: Stability

Question: Which Activity [1] does the source give for Cl.Cl.O=C(CN1CCOCC1)Nc1ccc(OC2CCN(C3CCC3)CC2)cc1 here?
Answer: Non-Toxic

Question: What about the solubility [2] of the same compound?
Answer: 730 mg/mL

Question: What about the Activity [3] of the same compound?
Answer: Active

Question: What about the fraction unbound at 1 µM [4] of the same compound?
Answer: 0.57

Question: What about the Activity [5] of the same compound?
Answer: Non-Toxic

Question: And the Activity [6]?
Answer: Non-Toxic

Question: What about the IC50 [7] of the same compound?
Answer: > 45 µM

Question: What about the IC50 [8] of the same compound?
Answer: > 45 µM

Question: What about the Kp [9] of the same compound?
Answer: 0.93

Question: What about the IC50 [10] of the same compound?
Answer: > 10 µM

Question: And the AUC(0-t) [11]?
Answer: 1120 ng·h/mL

Question: What about the Tmax [12] of the same compound?
Answer: 15 to 60 min

Question: And the Activity [13]?
Answer: Non-Toxic

Question: And the fraction unbound at 1 µM [14]?
Answer: 0.37

Question: What about the remaining at 0.5 h [15] of the same compound?
Answer: < 5%

Question: What about the Occ [16] of the same compound?
Answer: 50%

Question: What about the Activity [17] of the same compound?
Answer: Non-Toxic

Question: And the Activity [18]?
Answer: Non-Toxic

Question: And the clearance [19]?
Answer: 63 mL/min/kg

Question: And the IC50 [20]?
Answer: > 45 µM

Question: What about the remaining at 0.5 h [21] of the same compound?
Answer: < 5%

Question: And the Vd [22]?
Answer: 5.2 L/kg

Question: And the Activity [23]?
Answer: Non-Toxic

Question: And the IC50 [24]?
Answer: > 45 µM

Question: And the bioavailability [25]?
Answer: 83%

Question: What about the clearance [26] of the same compound?
Answer: 36 mL/min/kg

Question: What about the ED50 [27] of the same compound?
Answer: 0.24 mg/kg

Question: And the ED80 [27]?
Answer: 3.05 mg/kg

Question: What about the Occ [27] of the same compound?
Answer: Dose-dependent effect

Question: And the Activity [28]?
Answer: Non-Toxic

Question: What about the remaining at 0.5 h [29] of the same compound?
Answer: 33%
